The values below come from PubChem BioAssay.

Active and inactive are the calls of the source.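 Rule for the calls, unless noted: active = GFP response above 150% of the DMSO level; inconclusive = fewer than 70 events counted for a yeast strain; inactive = the rest.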

Test [1] can be described thus: RPL19A-GFP modulators, yeast TOR pathway, confirmation, cell-based, S. cerevisiae, flow cytometry, cherry picks, mother/daughter gates (AID 2270;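 active = GFP response below 50% of the DMSO control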). The conditions noted are these: S. cerevisiae RPL19A-GFP strain, 3 h, at 10 µM, stronger effect = lower value, 100 = same GFP as DMSO wells.
A short description of test [2]: LAP4-GFP expression modulators in yeast, confirmation, cell-based, cherry picks, flow cytometry, mother/daughter gates (AID 2271;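 active = GFP response above 150% of the DMSO control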;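 note: ratio of sample to DMSO plate mean so 100% equals DMSO level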). As to conditions: S. cerevisiae LAP4-GFP strain, 3 h, at 10 µM, stronger effect = higher value, 100 means same as DMSO control. Summed up: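 System: Alexa 633-stained baker's yeast GFP-fusion strain / Medium: synthetic complete (SC) yeast growth medium / Doses: compound at 10 µM, single point / Times: 3 h treatment at 30 °C with rotation / Detection: HT flow cytometry, GFP fluorescence channel / Benchmarks: DMSO-only negative wells, rapamycin 400 ng/mL positive wells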

The nature of test [3]: modulators of MEP2-GFP levels in yeast, confirmation, S. cerevisiae, flow cytometry GFP, cherry picks (AID 2272;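 active = GFP response above 150% of the DMSO control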;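 note: ratio of well signal to plate DMSO mean so 100% equals DMSO level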). The conditions noted are these: S. cerevisiae MEP2-GFP strain, 3 h, at 10 µM, stronger effect = higher value.
A short description of test [4]: AGP1-GFP expression modulators, hit retest, confirmation, cell-based, flow cytometry, S. cerevisiae, cherry picks (AID 2273).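 Note: median GFP channel fluorescence over the whole cell population gate.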 As to conditions: S. cerevisiae AGP1-GFP strain, 3 h, at 10 µM. (In general: In flow cytometry, cells or beads pass a laser one at a time.)
The nature of test [5]: modulators of CIT2-GFP expression in yeast, confirmation, S. cerevisiae, GFP fusion, cherry picks, mother/daughter gates (AID 2274). The conditions noted are these: S. cerevisiae CIT2-GFP strain, flow cytometry, 3 h, at 10 µM, stronger effect = higher value.
Where [6] appears, read: measured here: daughter cell gate.
[7] abbreviates: measured here: mother cell gate.
The mark [8] stands for this setting: measured here: daughter cell gate response.
Where [9] appears, read: measured here: mother cell gate response.

For `COc1cc(NC(=O)c2ccc(C)cc2)ccc1NC(=O)c1cc2ccccc2o1`, the GFP response vs DMSO in test [1] is 95.4% (inactive); in test [1] (setting [6]), 86%; in test [1] (setting [7]), 85.2%; in test [3] it was 99% (inactive). Moreover, the GFP response relative to DMSO in test [2] is 95.7% (inactive); in test [2] (setting [8]), 91%; in test [2] (setting [9]), 91%. In addition, the GFP response, % of DMSO in test [4] is 109% (inactive); in test [5], 100% (inactive); in test [5] (setting [6]), 88.4%; in test [5] (setting [7]) it was 89.5%.
`O=Nc1c(O)c2ccccc2c2ccccc12`: the GFP response vs DMSO in test [1] was 113% (inactive); in test [1] (setting [6]) it was 109%; in test [1] (setting [7]), 111%; in test [3], 111% (inactive). Also, the GFP response relative to DMSO was 114% (inactive) in test [2], 113% in test [2] (setting [8]) and 119% in test [2] (setting [9]). The GFP response, % of DMSO was 104% (inactive) in test [4], 107% (inactive) in test [5], 106% in test [5] (setting [6]) and 105% in test [5] (setting [7]).
As to `O=C1C(Cl)=C(N2CCN(Cc3ccccc3)CC2)C(=O)N1c1ccccc1`, the GFP response vs DMSO in test [1] is 98.6% (inactive); in test [1] (setting [6]), 98.4%; in test [1] (setting [7]), 98.5%; in test [3], 100% (inactive). The GFP response relative to DMSO was 96.2% (inactive) in test [2], 95.6% in test [2] (setting [8]) and 96.2% in test [2] (setting [9]). The GFP response, % of DMSO is 97.8% (inactive) in test [4], 99.1% (inactive) in test [5], 98.1% in test [5] (setting [6]) and 96.6% in test [5] (setting [7]).
For the compound `CCN(CC)c1ccc(/C=C/c2cccc[n+]2C)c(OC)c1`, the GFP response vs DMSO in test [1] is 103% (inactive); in test [1] (setting [6]) it was 103%; in test [1] (setting [7]), 105%; in test [3] it was 137% (inactive). The GFP response relative to DMSO in test [2] is 113% (inactive); in test [2] (setting [8]) it was 113%; in test [2] (setting [9]), 116%. In addition, the GFP response, % of DMSO in test [4] was 104% (inactive); in test [5] it was 112% (inactive); in test [5] (setting [6]), 113%; in test [5] (setting [7]), 111%.
With `CCOC(=O)C(CC)Sc1ncnc2c1nnn2-c1ccc(F)cc1` (configuration not stated), the GFP response vs DMSO in test [1] was 94.8% (inactive); in test [1] (setting [6]), 95.1%; in test [1] (setting [7]), 95.8%; in test [3], 96.2% (inactive). Moreover, the GFP response relative to DMSO was 101% (inactive) in test [2], 101% in test [2] (setting [8]) and 99.3% in test [2] (setting [9]). Moreover, the GFP response, % of DMSO in test [4] is 94.8% (inactive); in test [5], 96.9% (inactive); in test [5] (setting [6]), 97.2%; in test [5] (setting [7]), 97.3%.
Take `CCC(C(=O)O)n1nc(-c2ccccc2)c2cc(Cl)ccc21` (configuration not stated): the GFP response vs DMSO is 98.7% (inactive) in test [1], 98.4% in test [1] (setting [6]), 98.2% in test [1] (setting [7]) and 99.3% (inactive) in test [3]. Besides, the GFP response relative to DMSO in test [2] was 98.9% (inactive); in test [2] (setting [8]), 96%; in test [2] (setting [9]), 99.5%. For the same compound, the GFP response, % of DMSO in test [4] is 102% (inactive); in test [5], 101% (inactive); in test [5] (setting [6]), 99.3%; in test [5] (setting [7]), 102%.
Consider `CCn1cc([N+](=O)[O-])c(C(=O)Nc2nc(-c3ccc(C)c(C)c3)c(C)s2)n1`, for which the GFP response vs DMSO in test [1] was 98.8% (inactive); in test [1] (setting [6]), 98.6%; in test [1] (setting [7]) it was 99.2%; in test [3], 100% (inactive). Further, the GFP response relative to DMSO is 95.4% (inactive) in test [2], 97.6% in test [2] (setting [8]) and 94% in test [2] (setting [9]). In addition, the GFP response, % of DMSO in test [4] is 101% (inactive); in test [5], 99.7% (inactive); in test [5] (setting [6]), 99.1%; in test [5] (setting [7]), 97.3%.
For the compound `C(=N\Nc1ccccn1)/c1c[nH]c2ccccc12`, the GFP response vs DMSO in test [1] was 103% (inactive); in test [1] (setting [6]) it was 102%; in test [1] (setting [7]), 104%; in test [3], 101% (inactive). Further, the GFP response relative to DMSO is 97% (inactive) in test [2], 95.9% in test [2] (setting [8]) and 96.2% in test [2] (setting [9]). For the same compound, the GFP response, % of DMSO in test [4] is 104% (inactive); in test [5] it was 100% (inactive); in test [5] (setting [6]), 99.2%; in test [5] (setting [7]) it was 98.1%.
In the case of `CCS(=O)(=O)N1N=C(c2ccc(NS(C)(=O)=O)cc2)CC1c1ccccc1` (configuration not stated), the GFP response vs DMSO in test [1] was 99.8% (inactive); in test [1] (setting [6]) it was 98.4%; in test [1] (setting [7]) it was 99%; in test [3], 108% (inactive). Besides, the GFP response relative to DMSO in test [2] was 101% (inactive); in test [2] (setting [8]), 104%; in test [2] (setting [9]), 99.5%. In addition, the GFP response, % of DMSO in test [4] is 106% (inactive); in test [5], 101% (inactive); in test [5] (setting [6]) it was 103%; in test [5] (setting [7]), 103%.
Regarding `O=c1/c(=C/c2cccc3ccccc23)sc2ncnn12`, the GFP response vs DMSO in test [1] was 112% (inactive); in test [1] (setting [6]), 113%; in test [1] (setting [7]), 107%; in test [3], 116% (inactive). Moreover, the GFP response relative to DMSO in test [2] is 185% (active); in test [2] (setting [8]), 177%; in test [2] (setting [9]) it was 180%. Besides, the GFP response, % of DMSO was 91.2% (inactive) in test [4], 112% (inactive) in test [5], 122% in test [5] (setting [6]) and 100% in test [5] (setting [7]).
In the case of `CCCc1[nH]nc2c1C(c1cc(OC)ccc1F)C(C#N)=C(N)O2` (configuration not stated), the GFP response vs DMSO is 98% (inactive) in test [1], 99.3% in test [1] (setting [6]), 97.7% in test [1] (setting [7]) and 96.8% (inactive) in test [3]. The GFP response relative to DMSO was 101% (inactive) in test [2], 101% in test [2] (setting [8]) and 100% in test [2] (setting [9]). For the same compound, the GFP response, % of DMSO was 101% (inactive) in test [4], 105% (inactive) in test [5], 103% in test [5] (setting [6]) and 104% in test [5] (setting [7]).
`CC(=O)Nc1c(-c2ccc(F)cc2)nc2ccccn12`: the GFP response vs DMSO in test [1] was 97.6% (inactive); in test [1] (setting [6]) it was 99%; in test [1] (setting [7]), 95.8%; in test [3] it was 116% (inactive). Also, the results for the GFP response relative to DMSO in test [2], in test [2] (setting [8]) and in test [2] (setting [9]) were 106% (inactive), 110% and 108%, respectively. Also, the GFP response, % of DMSO was 106% (inactive) in test [4], 110% (inactive) in test [5], 114% in test [5] (setting [6]) and 108% in test [5] (setting [7]).
As to `CCN(CC)N=Nc1[nH]nc2nc(C)cc(C)c12`, the GFP response vs DMSO was 127% (inactive) in test [1], 103% in test [1] (setting [6]), 118% in test [1] (setting [7]) and 137% (inactive) in test [3]. Besides, the GFP response relative to DMSO was 120% (inactive) in test [2], 102% in test [2] (setting [8]) and 116% in test [2] (setting [9]). Further, the GFP response, % of DMSO is 120% (inactive) in test [4], 133% (inactive) in test [5], 123% in test [5] (setting [6]) and 134% in test [5] (setting [7]).
For the compound `CC(Oc1ccc(Cl)cc1Cl)C(=O)NC1=NN(c2ccccc2)C(=O)C1` (configuration not stated), the GFP response vs DMSO is 95.8% (inactive) in test [1], 98.9% in test [1] (setting [6]), 96.4% in test [1] (setting [7]) and 98.3% (inactive) in test [3]. Further, the values for the GFP response relative to DMSO in test [2], in test [2] (setting [8]) and in test [2] (setting [9]) were 101% (inactive), 101% and 98.3%, respectively. For the same compound, the GFP response, % of DMSO in test [4] was 102% (inactive); in test [5] it was 98.3% (inactive); in test [5] (setting [6]), 99.1%; in test [5] (setting [7]), 97.3%.
Regarding `O=C(O)c1ccc2ccc3ccccc3c2c1`, the GFP response vs DMSO is 96.6% (inactive) in test [1], 94.2% in test [1] (setting [6]), 95% in test [1] (setting [7]) and 96.8% (inactive) in test [3]. The GFP response relative to DMSO in test [2] was 99.5% (inactive); in test [2] (setting [8]) it was 97.5%; in test [2] (setting [9]) it was 98.4%. Further, the GFP response, % of DMSO was 105% (inactive) in test [4], 122% (inactive) in test [5], 121% in test [5] (setting [6]) and 121% in test [5] (setting [7]).
As to `CCOC(=O)c1c(C)oc2c1c(C(c1cccnc1)N1CCOCC1)c(O)c1ccccc12` (configuration not stated), the GFP response vs DMSO in test [1] is 95% (inactive); in test [1] (setting [6]), 98.5%; in test [1] (setting [7]), 89.6%; in test [3], 124% (inactive). Besides, the GFP response relative to DMSO in test [2] is 203% (active); in test [2] (setting [8]), 199%; in test [2] (setting [9]), 188%. Also, the GFP response, % of DMSO is 104% (inactive) in test [4], 97.8% (inactive) in test [5], 109% in test [5] (setting [6]) and 86.3% in test [5] (setting [7]).
For `COC(=O)c1ccccc1OCC(=O)NC1CCCCC1`, the GFP response vs DMSO was 88.9% (inactive) in test [1], 83.8% in test [1] (setting [6]), 92.2% in test [1] (setting [7]) and 89.9% (inactive) in test [3]. The figures for the GFP response relative to DMSO in test [2], in test [2] (setting [8]) and in test [2] (setting [9]) were 135% (inactive), 126% and 145%, respectively. Moreover, the GFP response, % of DMSO in test [4] is 91.7% (inactive); in test [5], 84.1% (inactive); in test [5] (setting [6]), 80.7%; in test [5] (setting [7]), 85.5%.
